For nine compounds, Ratio, inhibition and Activity results are on record in ChEMBL document CHEMBL5653606 (J Pharmacol Exp Ther, 2011).

The target in assay [1] is T1, Fatty-acid amide hydrolase 1 (Rattus norvegicus) (UniProt P97612).
T1 sequence (whole entry): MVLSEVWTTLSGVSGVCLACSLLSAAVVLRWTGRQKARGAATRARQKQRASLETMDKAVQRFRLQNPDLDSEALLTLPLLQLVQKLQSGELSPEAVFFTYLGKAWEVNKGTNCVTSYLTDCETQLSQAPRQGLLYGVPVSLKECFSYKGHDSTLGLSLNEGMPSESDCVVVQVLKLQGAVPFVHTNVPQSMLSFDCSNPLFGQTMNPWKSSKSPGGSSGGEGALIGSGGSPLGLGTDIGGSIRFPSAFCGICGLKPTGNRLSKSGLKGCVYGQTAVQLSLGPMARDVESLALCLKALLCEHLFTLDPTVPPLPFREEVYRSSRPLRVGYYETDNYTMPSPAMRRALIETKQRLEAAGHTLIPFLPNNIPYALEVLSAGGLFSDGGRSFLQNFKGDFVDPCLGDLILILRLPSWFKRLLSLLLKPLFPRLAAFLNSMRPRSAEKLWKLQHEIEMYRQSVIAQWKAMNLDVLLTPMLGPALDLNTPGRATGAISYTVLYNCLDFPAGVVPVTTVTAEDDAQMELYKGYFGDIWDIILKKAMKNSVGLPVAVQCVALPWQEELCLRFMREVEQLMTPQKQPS
Kind of assay: Inhibition of rat FAAH assessed as kinact/Ki ratio in presence of glutamate dehydrogenase by 384-well format microplate reader assay. Put shortly:
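Purified recombinant FAAH (>95% pure), human or rat. Glutamate dehydrogenase-coupled assay in 384-well format, 50 μl final volume. NAD⁺ formed from ammonia released by oleamide hydrolysis, followed at 340 nm.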

Assay [2] has as its system Mus musculus. Nature of the assay: In vivo inhibition of rhodamine-azide tagged FAAH in FAAH knockout mouse liver at 10 mg/kg, ip administered for 2 hrs by CC-ABPP method based in-gel fluorescence scanning analysis. Format: functional, organism-based. Put shortly:
(§1)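 Alkyne analog given at 10 mg/kg i.p. to FAAH(+/+) or FAAH(−/−) mice. Animals killed at 2 h. Brain or liver proteomes click-reacted with rhodamine-azide tag, then analyzed by in-gel fluorescence scanning.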

Assay [3] has as its system Mus musculus. Nature of the assay: In vivo inhibition of rhodamine-azide tagged FAAH expressed in mouse brain at 10 mg/kg, ip administered for 2 hrs by CC-ABPP method based in-gel fluorescence scanning analysis. Format: functional, organism-based. Put shortly: as §1
Assay [4] concerns Mus musculus. Nature of the assay: In vivo inhibition of rhodamine-azide tagged FAAH expressed in mouse liver at 10 mg/kg, ip administered for 2 hrs by CC-ABPP method based in-gel fluorescence scanning analysis. The class given is functional, organism-based. Put shortly:
as §1

Assay [5] deals with Rattus norvegicus. Nature of the assay: Antihyperalgesic activity in CFA induced Sprague-Dawley rat assessed as partial reduction of mechanical allodynia at 3 mg/kg, ip by von frey test. The class given is functional, organism-based. Put shortly: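 CFA (150 μl, 1 mg/ml in mineral oil) injected into the plantar hind paw of male Sprague-Dawley rats (200–250 g). On day 5, the CB1 or CB2 antagonist was given at 3 mg/kg i.p. 10 min before testing, alongside a 3 mg/kg p.o. dose of the FAAH inhibitor. Mechanical paw withdrawal thresholds were measured with Von Frey hairs; n = 8 rats/group.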

In assay [6] the target is T2, Fatty-acid amide hydrolase 1 (Mus musculus) (UniProt O08914).
T2 sequence (whole entry): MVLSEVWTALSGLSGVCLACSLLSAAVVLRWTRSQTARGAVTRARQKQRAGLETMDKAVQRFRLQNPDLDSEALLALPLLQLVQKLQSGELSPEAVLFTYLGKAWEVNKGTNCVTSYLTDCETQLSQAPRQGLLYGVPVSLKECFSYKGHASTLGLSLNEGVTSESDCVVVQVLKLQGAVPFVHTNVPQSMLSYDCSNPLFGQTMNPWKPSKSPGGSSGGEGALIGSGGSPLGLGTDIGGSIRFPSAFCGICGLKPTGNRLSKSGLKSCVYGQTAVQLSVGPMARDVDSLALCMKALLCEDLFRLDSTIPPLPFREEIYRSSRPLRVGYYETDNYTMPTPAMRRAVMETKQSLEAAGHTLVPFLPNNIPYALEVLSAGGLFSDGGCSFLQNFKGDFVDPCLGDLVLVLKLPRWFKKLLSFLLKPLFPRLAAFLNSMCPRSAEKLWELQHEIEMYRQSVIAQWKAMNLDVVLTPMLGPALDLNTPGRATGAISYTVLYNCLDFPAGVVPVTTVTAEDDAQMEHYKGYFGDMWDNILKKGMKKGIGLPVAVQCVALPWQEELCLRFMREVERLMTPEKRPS
Kind of assay: Inhibition of FAAH in mouse brain at 100 uM in presence of FP-rhodamine by competitive activity-based protein profiling method. The class given is tissue-based. Put shortly: (§2)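 Competitive ABPP on human and mouse brain, liver and heart proteomes (membrane and soluble fractions), exposed to compound at 10 or 100 μM or to DMSO. Serine hydrolases were then labeled with FP-rhodamine. Gels were read by fluorescence scanning, and loss of band labeling (FAAH or other hydrolases by kDa) was judged.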

For assay [7], the target named is T3, Fatty-acid amide hydrolase 1 (Homo sapiens) (UniProt O00519).
T3 sequence (whole entry): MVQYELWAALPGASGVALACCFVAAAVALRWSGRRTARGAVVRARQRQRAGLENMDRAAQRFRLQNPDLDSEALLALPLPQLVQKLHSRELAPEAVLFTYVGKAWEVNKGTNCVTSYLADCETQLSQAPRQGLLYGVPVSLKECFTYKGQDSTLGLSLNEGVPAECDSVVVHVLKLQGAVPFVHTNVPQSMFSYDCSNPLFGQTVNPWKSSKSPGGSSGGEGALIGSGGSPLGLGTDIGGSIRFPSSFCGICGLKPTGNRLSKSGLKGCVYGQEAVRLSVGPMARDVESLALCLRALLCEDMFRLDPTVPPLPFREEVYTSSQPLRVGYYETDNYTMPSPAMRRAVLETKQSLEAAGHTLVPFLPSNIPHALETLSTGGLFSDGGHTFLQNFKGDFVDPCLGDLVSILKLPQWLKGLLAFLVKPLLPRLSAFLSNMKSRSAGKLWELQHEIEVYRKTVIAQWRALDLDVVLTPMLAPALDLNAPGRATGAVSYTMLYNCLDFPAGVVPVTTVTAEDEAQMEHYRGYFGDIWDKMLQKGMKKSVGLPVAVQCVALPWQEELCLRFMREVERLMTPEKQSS
Kind of assay: Inhibition of FAAH in human brain at 100 uM in presence of FP-rhodamine by competitive activity-based protein profiling method. The class given is tissue-based. Put shortly: as §2

Assay [8] addresses T3, Fatty-acid amide hydrolase 1 (Homo sapiens). Kind of assay: Inhibition of human FAAH assessed as kinact/Ki ratio in presence of glutamate dehydrogenase by 384-well format microplate reader assay. Put shortly:
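Glutamate dehydrogenase-coupled assay in 384-well format, 50 μl final volume. NAD⁺ formed from ammonia released by oleamide hydrolysis, followed at 340 nm.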

Assay [9] has the same target. Nature of the assay: Inhibition of FAAH in human brain at 10 uM in presence of FP-rhodamine by competitive activity-based protein profiling method. Format: tissue-based. Put shortly: as §2
Assay [10] has as its target T2, Fatty-acid amide hydrolase 1 (Mus musculus). Nature of the assay: Inhibition of FAAH in mouse brain at 10 uM in presence of FP-rhodamine by competitive activity-based protein profiling method. Format: tissue-based. Put shortly:
as §2

Assay [11] addresses T3, Fatty-acid amide hydrolase 1 (Homo sapiens). Nature of the assay: Inhibition of FAAH (unknown origin) assessed as kinact/Ki ratio in presence of glutamate dehydrogenase by 384-well format microplate reader assay.
In assay [12] the test system is Rattus norvegicus. Kind of assay: Antihyperalgesic activity in MIA induced Sprague-Dawley rat assessed as increased joint compression thresholds at 30 mg/kg, po administered twice daily for 3 consecutive days measured after 2 to 4 hrs. Format: functional, organism-based. As to conditions: time 3.0 day. Put shortly: (§3)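 Male Sprague-Dawley rats (220–270 g), isoflurane-anesthetized, given 2 mg MIA in 0.9% saline (50 μl) intra-articular into the knee. From day 14, oral dosing at 10 ml/kg once daily for 3 days in 4% 2-hydroxypropyl-β-cyclodextrin/1% ethanol in 0.01 M HCl. Celecoxib 30 mg/kg in 0.5% methylcellulose twice daily. Joint compression threshold by digital Randall-Selitto at 2 and 4 h postdose on days 1 and 3; n = 10/group.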

Assay [13] deals with Rattus norvegicus. Kind of assay: Antihyperalgesic activity in MIA induced Sprague-Dawley rat assessed as effect on pain behaviour in contralateral knee joint at 0.3 to 3 mg/kg, po administered once daily for 3 consecutive days. Particulars: dose 0.3-3 mg/kg, time 3.0 day. Format: functional, organism-based. Put shortly:
as §3

For assay [14], the system named is Mus musculus. Kind of assay: Antinociceptive activity in C57BL6/J mouse assessed as increase in body temperature at 10 mg/kg, ip administered for 30 mins. The class given is functional, organism-based. Put shortly: (§4)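 Tetrad test in male C57BL6/J mice (7 weeks old; n = 8/group). Dosed i.p. at 10 ml/kg in 18:1:1 saline/Emulphor/ethanol, with a vehicle control group. Locomotive activity, thermal nociception (tail-immersion latency), catalepsy (60 s) and body temperature were assessed 30 min postdosing.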

Assay [15] deals with Mus musculus. Nature of the assay: Antinociceptive activity in C57BL6/J mouse assessed as reduction in locomotive activity at 10 mg/kg, ip administered for 30 mins. The class given is functional, organism-based. Put shortly:
as §4

Assay [16] relates to Mus musculus. Kind of assay: Antinociceptive activity in C57BL6/J mouse assessed as increase in catalepsy at 10 mg/kg, ip administered for 30 mins. The class given is functional, organism-based. Put shortly:
as §4

Assay [17] has as its system Mus musculus. Nature of the assay: Antinociceptive activity in C57BL6/J mouse assessed as increase in tail-immersion latency at 10 mg/kg, ip administered for 30 mins. The class given is functional, organism-based. Put shortly: as §4
Assay [18] has as its target T1, Fatty-acid amide hydrolase 1 (Rattus norvegicus). As to conditions: Sprague-Dawley, dose 10.0 mg/kg, route po.
Assay [19] has the same target. Particulars: Sprague-Dawley, dose 10.0 mg/kg, route po. The source holds these as a separate data set.
Assay [20] has the same target. As to conditions: Sprague-Dawley, dose 10.0 mg/kg, route po. The source holds these as a separate data set.
For assay [21] the target is unchanged. Particulars: Sprague-Dawley, dose 10.0 mg/kg, route po. The source holds these as a separate data set.
For assay [22] the target is unchanged. Particulars: Sprague-Dawley, dose 10.0 mg/kg, route po. The source holds these as a separate data set.
The target is the same in assay [23]. As to conditions: Sprague-Dawley, dose 10.0 mg/kg, route po. The source holds these as a separate data set.
The target is the same in assay [24]. As to conditions: Sprague-Dawley, dose 10.0 mg/kg, route po. This is another data set of the same source.

The source made the active and inactive calls.

For the compound `O=C(Nc1ccccc1)N1CCC(Cc2cnc3ccccc3c2)CC1`, the Ratio in [1] came to 104 M⁻¹ s⁻¹.
In the case of `C#CCCCCCCCCCNC(=O)Oc1cccc(-c2cccc(C(N)=O)c2)c1`, the inhibition entry in the assay with Mus musculus [2], in the assay on Mus musculus [3] and in the assay on Mus musculus [4] was “Active” in each case.
Turning to `Cc1c(C(=O)NN2CCCCC2)nn(-c2ccc(Cl)cc2Cl)c1-c1ccc(Cl)cc1`, in the assay on Rattus norvegicus [5], the result was inactive.
As for `Cc1ccc(Cn2nc(C(=O)N[C@@H]3C(C)(C)[C@@H]4CC[C@@]3(C)C4)cc2-c2ccc(Cl)c(C)c2)cc1`, the outcome in the assay on Rattus norvegicus [5] was inactive.
Consider `NC(=O)c1cccc(-c2cccc(OC(=O)NC3CCCCC3)c2)c1`, for which the inhibition entry in [6], in [7], in assay [9] and in assay [10] was “Active” throughout. In addition, the Ratio in [8] amounted to 1590 M⁻¹ s⁻¹.
Take `C#CCCCOc1ccc(Oc2cccc(C=C3CCN(C(=O)Nc4cccnn4)CC3)c2)nc1`: the inhibition entry with Mus musculus [3] and in the assay on Mus musculus [4] was “Active” in each case. The Ratio in assay [11] is 11900 M⁻¹ s⁻¹.
Consider `Cc1ccc(-c2cc(C(F)(F)F)nn2-c2ccc(S(N)(=O)=O)cc2)cc1`, for which, in the assay with Rattus norvegicus [12], the result was Active. For the same compound, the outcome with Rattus norvegicus [13] was inactive.
Consider `Cc1c(C(=O)c2cccc3ccccc23)c2cccc3c2n1[C@H](CN1CCOCC1)CO3`, for which the Activity entry in the assay on Mus musculus [14], with Mus musculus [15], with Mus musculus [16] and with Mus musculus [17] was “Toxic” throughout.
In the case of `COc1ccc2cc([C@H](C)C(=O)O)ccc2c1`, the inhibition result in [18], in assay [19], in assay [20], in [21], in assay [22] and in assay [23] was “inactive” each time. The inhibition entry in assay [24] was “inactive”.
